ChEMBL document CHEMBL2046414, “Design and optimization of novel (2S,4S,5S)-5-amino-6-(2,2-dimethyl-5-oxo-4-phenylpiperazin-1-yl)-4-hydroxy-2-isopropylhexanamides as renin inhibitors” (Bioorg Med Chem Lett, 2012)
Positions count from the first letter of the chain named.

Assays:
[1] = target: T1, Renin (Homo sapiens, UniProt P00797); assay: Inhibition of human purified renin
T1 sequence (P00797 whole entry): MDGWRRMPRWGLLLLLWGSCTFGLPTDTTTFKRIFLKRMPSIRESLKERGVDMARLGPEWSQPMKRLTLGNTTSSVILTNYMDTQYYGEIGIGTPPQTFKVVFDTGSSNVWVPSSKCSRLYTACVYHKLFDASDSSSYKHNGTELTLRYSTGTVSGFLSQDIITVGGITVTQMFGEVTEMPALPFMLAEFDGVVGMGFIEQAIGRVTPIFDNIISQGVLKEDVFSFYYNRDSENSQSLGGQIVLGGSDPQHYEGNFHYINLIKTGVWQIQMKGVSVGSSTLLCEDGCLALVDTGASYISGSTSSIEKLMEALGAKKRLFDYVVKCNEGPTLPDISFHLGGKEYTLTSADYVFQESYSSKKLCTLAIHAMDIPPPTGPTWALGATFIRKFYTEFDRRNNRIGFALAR

[2] = target: T2, Renin (Macaca fascicularis, UniProt Q6DLS0); assay: Inhibition of renin in cynomolgus monkey plasma
T2 sequence (Q6DLS0 whole entry): T1 sequence (P00797 whole entry) with T68A, I214L, S235A

[3] = Metabolic stability in cynomolgus monkey liver microsomes assessed as compound remaining at 1 uM incubated with NADPH generating system measured after 30 mins; format: ADME, Macaca fascicularis, Microsome; settings: read-out: Stability
In short: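 Monkey liver microsome stability, high-throughput in-house format: compound incubated at […] with an NADPH-generating system and 0.5 mg/mL microsomal protein at 37 °C.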

[4] = Oral bioavailability in cynomolgus monkey at 10 mg/kg; format: ADME, organism-based, Macaca fascicularis; settings: in vivo
[5] = Cmax in cynomolgus monkey at 10 mg/kg, po; format: ADME, organism-based, Macaca fascicularis; set-up: dose 10 mg/kg, route oral; settings: in vivo
[6] = Clearance in cynomolgus monkey at 1 mg/kg, iv; format: ADME, organism-based, Macaca fascicularis; set-up: dose 1 mg/kg, route intravenous; settings: in vivo
[7] = Volume of distribution at steady state in cynomolgus monkey at 1 mg/kg, iv; format: ADME, organism-based, Macaca fascicularis; set-up: dose 1 mg/kg, route intravenous; settings: in vivo, read-out: Vdss
[8] = Half life in cynomolgus monkey at 1 mg/kg, iv; format: ADME, organism-based, Macaca fascicularis; set-up: dose 1 mg/kg, route intravenous; settings: in vivo
[9] = AUC (0 to 24 hrs) in cynomolgus monkey at 10 mg/kg, po; settings: plasma

Structure (SMILES)	IC50 [1] [nM]	IC50 [2] [nM]	further results
COCOc1ccccc1N1CC(C)(C)N(C[C@H](N)[C@@H](O)C[C@H](C(=O)NCC(C)(C)C(N)=O)C(C)C)CC1=O	1.4	6.4	
COCCCOc1ccccc1N1CC(C)(C)N(C[C@H](N)[C@@H](O)C[C@H](C(=O)NCC(C)(C)C(N)=O)C(C)C)CC1=O	1.2	5.3	
COCCOc1ccccc1N1CC(C)(C)N(C[C@H](N)[C@@H](O)C[C@H](C(=O)NCC(C)(C)C(N)=O)C(C)C)CC1=O	1.7	9.8	
COc1ccccc1N1CC(C)(C)N(C[C@H](N)[C@@H](O)C[C@H](C(=O)NCC(C)(C)C(N)=O)C(C)C)CC1=O	1.9	19	
CC(C)[C@H](C[C@H](O)[C@@H](N)CN1CC(=O)N(c2ccccc2)CC1(C)C)C(=O)NCC(C)(C)C(N)=O	3.1	49	
CC(C)[C@H](C[C@H](O)[C@@H](N)CN1CC(=O)N(c2ccccc2F)CC1(C)C)C(=O)NCC(C)(C)C(N)=O	2.2	30	
Cc1ccccc1N1CC(C)(C)N(C[C@H](N)[C@@H](O)C[C@H](C(=O)NCC(C)(C)C(N)=O)C(C)C)CC1=O	1.7	24	
CC(C)[C@H](C[C@H](O)[C@@H](N)CN1CC(=O)N(c2ccccc2Cl)CC1(C)C)C(=O)NCC(C)(C)C(N)=O		7	
COc1cccc(N2CC(C)(C)N(C[C@H](N)[C@@H](O)C[C@H](C(=O)NCC(C)(C)C(N)=O)C(C)C)CC2=O)c1	4.2	58	
CC(C)[C@H](C[C@H](O)[C@@H](N)CN1CC(=O)N(c2cccc(F)c2)CC1(C)C)C(=O)NCC(C)(C)C(N)=O	3	23	
CC(C)[C@H](C[C@H](O)[C@@H](N)CN1CC(=O)N(c2cccc(Cl)c2)CC1(C)C)C(=O)NCC(C)(C)C(N)=O	2.1	25	
CC(C)[C@H](C[C@H](O)[C@@H](N)CN1CC(=O)N(c2cccc(F)c2F)CC1(C)C)C(=O)NCC(C)(C)C(N)=O	2	11	
CC(C)[C@H](C[C@H](O)[C@@H](N)CN1CC(=O)N(c2cc(F)ccc2F)CC1(C)C)C(=O)NCC(C)(C)C(N)=O	2	30	
CC(C)[C@H](C[C@H](O)[C@@H](N)CN1CC(=O)N(c2c(F)cccc2F)CC1(C)C)C(=O)NCC(C)(C)C(N)=O	2.4	12	
CC(C)[C@H](C[C@H](O)[C@@H](N)CN1CC(=O)N(c2cc(F)cc(F)c2)CC1(C)C)C(=O)NCC(C)(C)C(N)=O	5.5	90	
CC(C)[C@H](C[C@H](O)[C@@H](N)CN1CC(=O)N(c2cc(F)ccc2Cl)CC1(C)C)C(=O)NCC(C)(C)C(N)=O	2.1	7	
CC(C)[C@H](C[C@H](O)[C@@H](N)CN1CC(=O)N(c2cc(Cl)ccc2Cl)CC1(C)C)C(=O)NCC(C)(C)C(N)=O	2.1	28	
COc1ccc(Cl)c(N2CC(C)(C)N(C[C@H](N)[C@@H](O)C[C@H](C(=O)NCC(C)(C)C(N)=O)C(C)C)CC2=O)c1	2.4	33	
CCCCNC(=O)[C@@H](C[C@H](O)[C@@H](N)CN1CC(=O)N(c2ccccc2Cl)CC1(C)C)C(C)C	1	9	remaining at 0.5 h, 1 µM [3]: 39.2%
CC[C@H](C)CNC(=O)[C@@H](C[C@H](O)[C@@H](N)CN1CC(=O)N(c2ccccc2Cl)CC1(C)C)C(C)C	1	2	remaining at 0.5 h, 1 µM [3]: 8.4%
CC(C)[C@H](C[C@H](O)[C@@H](N)CN1CC(=O)N(c2ccccc2Cl)CC1(C)C)C(=O)NC1CCCCC1	1	11	remaining at 0.5 h, 1 µM [3]: 17.5%
CCCCNC(=O)[C@@H](C[C@H](O)[C@@H](N)CN1CC(=O)N(c2cc(F)ccc2Cl)CC1(C)C)C(C)C.O=C(O)/C=C/C(=O)O	2	25	remaining at 0.5 h, 1 µM [3]: 52.2%; bioavailability [4]: 18.5%; Cmax [5]: 576 ng/mL; clearance [6]: 14.7 mL/min/kg; Vd [7]: 16.3 L/kg; half-life [8]: 10.8 h; AUC(0-t) at 24 h [9]: 2110 ng·h/mL
CC[C@H](C)CNC(=O)[C@@H](C[C@H](O)[C@@H](N)CN1CC(=O)N(c2cc(F)ccc2Cl)CC1(C)C)C(C)C	1.4	8	remaining at 0.5 h, 1 µM [3]: 1.9%
CC(C)[C@H](C[C@H](O)[C@@H](N)CN1CC(=O)N(c2cc(F)ccc2Cl)CC1(C)C)C(=O)NC1CCCCC1	1.9	5	remaining at 0.5 h, 1 µM [3]: 38%
COCCCOc1ccccc1C1CCN(CC(N)C(O)CC(C(=O)NCC(C)(C)C(N)=O)C(C)C)CC1 (racemic)	370	12500	
COCCCOc1ccccc1N1CCN(CC(N)C(O)CC(C(=O)NCC(C)(C)C(N)=O)C(C)C)CC1=O (racemic)		2800	
COCCCOc1cccc(N2CCN(CC(N)C(O)CC(C(=O)NCC(C)(C)C(N)=O)C(C)C)CC2=O)c1 (racemic)	400	3000	
COCCCOc1ccccc1N1CC(C)(C)N(CC(N)C(O)CC(C(=O)NCC(C)(C)C(N)=O)C(C)C)CC1=O (racemic)	3.3	10	
COCCCOc1ccccc1N1CCN(CC(N)C(O)CC(C(=O)NCC(C)(C)C(N)=O)C(C)C)C(C)(C)C1=O (racemic)	170	875	
